Laboratory results from ChEMBL document CHEMBL5244264, “Design, synthesis, and structure activity relationship (SAR) studies of novel imidazo[1,2-a] pyridine derivatives as Nek2 inhibitors” (Bioorg Med Chem, 2020).

Tests used:
Assay type in all cases: functional, cell-based
MGC-803 = experiment: Antitumor activity against human MGC-803 cells assessed as inhibition of cell proliferation incubated for 72 hrs by MTT assay; conditions: MGC-803, 72 h
Hep 3B2 = experiment: Antitumor activity against human Hep3B cells assessed as inhibition of cell proliferation incubated for 72 hrs by MTT assay
Procedure, shortened: (§1)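 Cells were exposed to a range of compound concentrations for 72 h at 37 °C. Proliferation was read by MTT assay, and IC50 values are reported.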

Bel-7402 = experiment: Antitumor activity against human Bel-7402 cells assessed as inhibition of cell proliferation incubated for 72 hrs by MTT assay; conditions: Bel-7402, 72 h; procedure, shortened: as §1
HCT-116 = experiment: Antitumor activity against human HCT-116 cells assessed as inhibition of cell proliferation incubated for 72 hrs by MTT assay; conditions: HCT-116, 72 h; procedure, shortened: as §1

CC(Oc1cc(-c2cnc3cc(-c4cnn(CCN(C)C)c4)ccn23)sc1C(N)=O)c1cccc(F)c1 (stereo not given)
IC50 (MGC-803): 6.02 µM

CC(Oc1cc(-c2cnc3cc(-c4cnn(CCN5CCOCC5)c4)ccn23)sc1C(N)=O)c1ccccc1C(F)(F)F (stereo not given)
IC50 (MGC-803): 0.044 µM
IC50 (Hep 3B2): 1.25 µM
IC50 (Bel-7402): 4.33 µM
IC50 (HCT-116): 0.36 µM

COC(=O)c1sc(-c2cnc3cc(-c4cnn(CCN(C)C)c4)ccn23)cc1OC(C)c1ccccc1F (stereo not given)
IC50 (MGC-803): 2.47 µM

CC(Oc1cc(-c2cnc3cc(-c4cnn(C5CCN(C(=O)OC(C)(C)C)C5)c4)ccn23)sc1C(N)=O)c1ccccc1C(F)(F)F (stereo not given)
IC50 (MGC-803): 0.55 µM

COC(=O)c1sc(-c2cnc3cc(-c4cnn(C)c4)ccn23)cc1OC(C)c1ccccc1 (stereo not given)
IC50 (MGC-803): 9.18 µM

CC(Oc1cc(-c2cnc3cc(-c4cnn(CCN(C)C)c4)ccn23)sc1C(N)=O)c1ccccc1F (stereo not given)
IC50 (MGC-803): 2.91 µM

COC(=O)c1sc(-c2cnc3cc(-c4cnn(CCN(C)C)c4)ccn23)cc1OC(C)c1ccccc1 (stereo not given)
IC50 (MGC-803): 1.29 µM

CC(Oc1cc(-c2cnc3cc(-c4cnn(CC5CN(C(=O)OC(C)(C)C)C5)c4)ccn23)sc1C(N)=O)c1ccccc1C(F)(F)F (stereo not given)
IC50 (MGC-803): 0.038 µM
IC50 (Hep 3B2): 1.25 µM
IC50 (Bel-7402): 10.4 µM
IC50 (HCT-116): 0.48 µM

CC(Oc1cc(-c2cnc3cc(-c4cnn(CCN(C)C)c4)ccn23)sc1C(N)=O)c1ccccc1 (stereo not given)
IC50 (MGC-803): 1.95 µM

CC(Oc1cc(-c2cnc3cc(-c4cnn(CCCN5CCN(C)CC5)c4)ccn23)sc1C(N)=O)c1ccccc1C(F)(F)F (stereo not given)
IC50 (MGC-803): 0.054 µM
IC50 (Hep 3B2): 1.18 µM
IC50 (Bel-7402): 5.99 µM
IC50 (HCT-116): 0.46 µM

COC(=O)c1sc(-c2cnc3cc(-c4cnn(C)c4)ccn23)cc1OC(C)c1cccc(F)c1 (stereo not given)
IC50 (MGC-803): > 30 µM

COC(=O)c1sc(-c2cnc3cc(-c4cnn(C)c4)ccn23)cc1OC(C)c1cccc(C(F)(F)F)c1 (stereo not given)
IC50 (MGC-803): 17.3 µM

CC(Oc1cc(-c2cnc3cc(-c4cnn(C)c4)ccn23)sc1C(N)=O)c1ccccc1F (stereo not given)
IC50 (MGC-803): 3.52 µM

CC(Oc1cc(-c2cnc3cc(-c4cnn(CCN5CCCCC5)c4)ccn23)sc1C(N)=O)c1ccccc1C(F)(F)F (stereo not given)
IC50 (MGC-803): 8.68 µM

COC(=O)c1sc(-c2cnc3cc(-c4cnn(CCN(C)C)c4)ccn23)cc1OC(C)c1cccc(F)c1 (stereo not given)
IC50 (MGC-803): 1.57 µM

COC(=O)c1sc(-c2cnc3cc(-c4cnn(C)c4)ccn23)cc1OC(C)c1ccccc1C(F)(F)F (stereo not given)
IC50 (MGC-803): 3.92 µM

CC(Oc1cc(-c2cnc3cc(-c4cnn(C)c4)ccn23)sc1C(N)=O)c1cccc(F)c1 (stereo not given)
IC50 (MGC-803): 16.4 µM

CC(Oc1cc(-c2cnc3cc(-c4cnn(C5CCN(C(=O)OC(C)(C)C)CC5)c4)ccn23)sc1C(N)=O)c1ccccc1C(F)(F)F (stereo not given)
IC50 (MGC-803): 1.81 µM

COC(=O)c1sc(-c2cnc3cc(-c4cnn(CCCN5CCN(C)CC5)c4)ccn23)cc1OC(C)c1ccccc1C(F)(F)F (stereo not given)
IC50 (MGC-803): 3.76 µM

CC(Oc1cc(-c2cnc3cc(-c4cnn(CCN(C)C)c4)ccn23)sc1C(N)=O)c1cccc(C(F)(F)F)c1 (stereo not given)
IC50 (MGC-803): 6.81 µM

CC(Oc1cc(-c2cnc3cc(-c4cnn(C)c4)ccn23)sc1C(N)=O)c1cccc(C(F)(F)F)c1 (stereo not given)
IC50 (MGC-803): 3.48 µM

COC(=O)c1sc(-c2cnc3cc(-c4cnn(CC5CN(C(=O)OC(C)(C)C)C5)c4)ccn23)cc1OC(C)c1ccccc1C(F)(F)F (stereo not given)
IC50 (MGC-803): 19.3 µM

CN(C)CCn1cc(-c2ccn3c(-c4ccc(C(N)=O)c(OCc5cccc(F)c5)c4)cnc3c2)cn1
IC50 (MGC-803): 0.65 µM
IC50 (Hep 3B2): 1.07 µM
IC50 (Bel-7402): 6.37 µM
IC50 (HCT-116): 0.7 µM

COC(=O)c1sc(-c2cnc3cc(-c4cnn(CCN(C)C)c4)ccn23)cc1OC(C)c1ccccc1C(F)(F)F (stereo not given)
IC50 (MGC-803): 0.32 µM

COC(=O)c1sc(-c2cnc3cc(-c4cnn(C5CCN(C(=O)OC(C)(C)C)CC5)c4)ccn23)cc1OC(C)c1ccccc1C(F)(F)F (stereo not given)
IC50 (MGC-803): 20.4 µM

COC(=O)c1sc(-c2cnc3cc(-c4cnn(CCN(C)C)c4)ccn23)cc1OC(C)c1cccc(C(F)(F)F)c1 (stereo not given)
IC50 (MGC-803): 4.71 µM

COC(=O)c1sc(-c2cnc3cc(-c4cnn(C)c4)ccn23)cc1OC(C)c1ccccc1F (stereo not given)
IC50 (MGC-803): 11.1 µM

COC(=O)c1sc(-c2cnc3cc(-c4cnn(C5CCN(C(=O)OC(C)(C)C)C5)c4)ccn23)cc1OC(C)c1ccccc1C(F)(F)F (stereo not given)
IC50 (MGC-803): 20.3 µM

COC(=O)c1sc(-c2cnc3cc(-c4cnn(CCN5CCCC5)c4)ccn23)cc1OC(C)c1ccccc1C(F)(F)F (stereo not given)
IC50 (MGC-803): 2.05 µM

COC(=O)c1sc(-c2cnc3cc(-c4cnn(CCN5CCCCC5)c4)ccn23)cc1OC(C)c1ccccc1C(F)(F)F (stereo not given)
IC50 (MGC-803): 7.36 µM

CC(Oc1cc(-c2cnc3cc(-c4cnn(C)c4)ccn23)sc1C(N)=O)c1ccccc1 (stereo not given)
IC50 (MGC-803): 2.98 µM

COC(=O)c1sc(-c2cnc3cc(-c4cnn(CCN5CCOCC5)c4)ccn23)cc1OC(C)c1ccccc1C(F)(F)F (stereo not given)
IC50 (MGC-803): 5.9 µM

CC(Oc1cc(-c2cnc3cc(-c4cnn(CCN5CCCC5)c4)ccn23)sc1C(N)=O)c1ccccc1C(F)(F)F (stereo not given)
IC50 (MGC-803): 8.4 µM
